Source: PubChem (several laboratories)
hERG protect – compounds protecting human hERG from proarrhythmic drug block; activation (rescue from dofetilide block), less the hit threshold, % at 10 µM; CHO-hERG, FluxOR thallium flux, dofetilide IC70 present; Q12809; hit rate 0.51% among 310,000;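 active = activation above the mean of controls blocked by dofetilide plus 5 SD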;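 note: thallium influx through hERG after potassium depolarization seen as dye fluorescence rise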
KCNQ1 pot – potentiators or activators of human KCNQ1 potassium channel. P51787. AID 2648. B-score at 10 µM. CHO-K1 KCNQ1, thallium flux FluxOR fluorescence; hits give high values. hit rate 0.35% among 310,000;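 active = fluorescence ratio B-score, a plate-corrected score, at least three library SD, with initial intensity B-score within 5 SD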
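Material: CHO-K1 cells stably expressing KCNQ1. Medium: assay buffer for compound exposure, DMSO matched across wells. Reagent: K+/Tl+ depolarizing stimulus. Compound dosing: single-concentration screen. Times: 37 °C overnight plating, 90-min dark dye load, 20-min compound pretreatment. Technique: FluxOR Tl+ flux fluorescence.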
KCNK9 inh – inhibitors of human KCNK9 two-pore domain potassium channel; HEK293 KCNK9, FluxOR thallium flux fluorescence; hits give low values; hit rate 1.2% among 310,000; B-score at 10 µM; Q9NPC2;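 active = ratio B-score over 3 SD below the library mean, with starting fluorescence within 5 SD of its mean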;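 note: negative B-score means less thallium flux so channel inhibition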
KCC2 mod – modulates chloride dependent transport by human KCC2 | Q9H2X9 | KCC2 cells, thallium flux FluoZin-2 fluorescence | B-score of Tl+ flux slope (higher = more flux/activation; lower = inhibition) at 10 µM | hit rate 2.2% among 190,000 | AID 1456;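 active = thallium flux slope and its plate-corrected score both differing from the plate sample mean at a set confidence after two filtering rounds, in either direction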;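 note: slope of fluorescence scaled to starting intensity during 10 to 20 s after thallium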
Target sequence (Q9H2X9 whole entry, looked up): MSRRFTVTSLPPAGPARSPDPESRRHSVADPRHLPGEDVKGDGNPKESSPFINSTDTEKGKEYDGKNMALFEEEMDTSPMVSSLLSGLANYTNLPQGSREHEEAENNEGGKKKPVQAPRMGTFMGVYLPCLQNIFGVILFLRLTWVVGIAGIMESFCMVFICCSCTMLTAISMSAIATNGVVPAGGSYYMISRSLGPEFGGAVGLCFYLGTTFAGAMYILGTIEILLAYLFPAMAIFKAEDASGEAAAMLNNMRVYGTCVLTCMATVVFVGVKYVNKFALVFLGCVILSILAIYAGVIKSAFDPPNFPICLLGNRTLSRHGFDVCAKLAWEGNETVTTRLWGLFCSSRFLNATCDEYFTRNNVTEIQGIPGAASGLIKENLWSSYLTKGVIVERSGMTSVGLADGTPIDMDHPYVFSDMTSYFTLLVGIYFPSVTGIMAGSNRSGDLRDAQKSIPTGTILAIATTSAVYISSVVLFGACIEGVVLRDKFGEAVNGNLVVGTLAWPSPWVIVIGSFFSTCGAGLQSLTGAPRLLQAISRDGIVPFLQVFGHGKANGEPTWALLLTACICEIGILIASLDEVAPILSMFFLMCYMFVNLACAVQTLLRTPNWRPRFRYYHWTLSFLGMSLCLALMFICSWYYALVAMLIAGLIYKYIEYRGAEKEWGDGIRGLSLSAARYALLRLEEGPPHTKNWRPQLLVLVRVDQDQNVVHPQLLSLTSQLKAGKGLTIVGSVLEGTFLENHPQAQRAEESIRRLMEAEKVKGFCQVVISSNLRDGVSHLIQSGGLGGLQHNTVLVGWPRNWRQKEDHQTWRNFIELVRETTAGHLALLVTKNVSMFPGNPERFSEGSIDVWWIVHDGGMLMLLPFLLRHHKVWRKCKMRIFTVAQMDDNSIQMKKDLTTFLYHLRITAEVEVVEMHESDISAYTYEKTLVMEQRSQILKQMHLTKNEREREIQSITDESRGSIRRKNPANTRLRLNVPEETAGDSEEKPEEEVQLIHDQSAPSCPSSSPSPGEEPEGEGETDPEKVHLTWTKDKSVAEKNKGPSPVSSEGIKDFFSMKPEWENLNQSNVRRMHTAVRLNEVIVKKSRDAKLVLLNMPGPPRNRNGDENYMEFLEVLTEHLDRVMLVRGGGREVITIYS
KCNQ1 block – blocks the human KCNQ1 potassium channel. P51787. CHO-K1 KCNQ1, FluxOR thallium flux fluorescence; hits give high values. B-score at 10 µM. hit rate 1.3% among 310,000;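 active = compounds whose thallium flux B-score, printed positive for inhibition, exceeds three library SD while starting fluorescence stays within three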;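 note: channel opened by potassium depolarization with thallium stimulus after 20 min compound exposure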
KCNK3 inh – human KCNK3 channel inhibition, primary screen; CHO-KCNK3 thallium flux, FluxOR fluorescence; hits give low values; AID 602410; B-score at 10 µM; O14649; hit rate 0.84% among 340,000;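 active = B-score under library mean minus 4 SD, starting fluorescence ratio at most library mean plus 5 SD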;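 note: more negative B-score means stronger inhibition of thallium flux through KCNK3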
An asterisk follows results filed as active; i = inactive; x = not tested or not shown. An excerpt weighted towards active compounds, which were near 4.1% of everything screened.

SMILES	hERG protect	KCNQ1 pot	KCNK9 inh	KCC2 mod	KCNQ1 block	KCNK3 inh
CCC(=O)N1CCc2cc(Br)cc(S(=O)(=O)NCCN3CCCCC3C)c21 (centres undefined)	-15	i	i	0.56	i	i
O=C(CSCC(=O)N1CCCCC1)Nc1nc(-c2ccccc2)c(-c2ccccc2)s1	x	x	x	2.2	x	-11*
NS(=O)(=O)c1ccc(CCNC(=O)CSc2ccc3ccccc3c2)cc1	11*	i	i	0.089	i	i
COc1cc(C2C(C#N)=C(N)N(Nc3ccccc3)C3=C2C(=O)CC(C)(C)C3)ccc1OCc1ccccc1 (centres undefined)	-10	i	-7.3*	-0.5	i	i
Cc1c(Cl)cccc1NC(=O)CCCN1C(=O)CCC1=O	-11	i	i	0.0039	i	i
N#C/C(=C\c1ccncc1)c1nc2c(s1)CCCC2	-4	i	i	1.3	i	i
Cc1ccccc1-n1c2nc(=O)n(C)c(=O)c-2cc2ccccc21	-1	i	i	1.4	7*	i
CCc1cccc(NC(=O)C2CCN(c3ncnc4sc(C)c(C)c34)CC2)c1	x	x	x	x	x	-11*
O=C(N/N=C/c1c(O)ccc2ccccc12)Nc1ccccc1	-9	i	i	x	6*	i
O=C(COc1ccc(S(=O)(=O)N2CCCCC2)cc1)N1CCCC1	0	i	i	x	i	i
O=[N+]([O-])c1ccc(/C([O-])=C(/C(=S)NCc2ccco2)[n+]2ccccc2)cc1	-8	8*	i	-0.55	i	i
CCC(C)(C)NC(=O)C(c1ccc(F)cc1)N(Cc1ccco1)C(=O)CCC(=O)Nc1ccccn1 (centres undefined)	-9	i	i	-0.73	i	i
FC(F)(F)c1cccc(NC(=S)Nc2ccc(Cl)cc2Cl)c1	-12	i	i	4.5*	i	i
Cc1cc(C)c(NC(=O)CS(=O)CC(=O)NCCN2CCCCCC2)c(C)c1 (centres undefined)	-4	i	i	x	i	i
CCOC(=O)c1c(NC(=O)C(C)N2CCN(C(=O)c3ccco3)CC2)sc2c1CCCC2 (centres undefined)	-17	15*	i	-0.81	i	i
Cn1cnnc1Sc1ccc(C(=O)NCCC(c2ccccc2)c2ccccc2)cc1[N+](=O)[O-]	-10	i	i	-0.96	10*	i
COc1ccc(C(=O)CC(=O)C(=O)Nc2ccc(C)c(C)c2)cc1	3	i	i	x	i	i
CCn1cc(C(=O)NCCCN(CC(C)C)CC(C)C)c(=O)c2cc(S(=O)(=O)N(C)C3CCCCC3)ccc21	-9	i	i	x	i	i
COc1cccc(/C=C(/C(=O)OCC(=O)NCC2CCCO2)c2ccccc2)c1 (centres undefined)	-13	i	i	-0.66	i	i
Cc1csc(N2CCN(c3cc4c(cc3Cl)nc(-c3ccncc3)n4CCCN3CCCC3)CC2)n1	-7	i	i	x	i	i
COc1ccc(-c2sc(Nc3ccccc3)n[n+]2-c2ccc(F)cc2)c(OC)c1OC	-18	i	i	x	7*	i
CC(=O)N1CCc2cc(S(=O)(=O)N3c4ccccc4CC3C)ccc21 (centres undefined)	5.4*	i	i	0.94	i	i
CN(CC(=O)NCc1cccs1)S(=O)(=O)c1cccc2nsnc12	-6	i	i	x	i	i
COC(=O)c1ccccc1Oc1ccc(NC(=O)c2ccco2)cc1	-7	i	i	x	i	i
CC(C)NC(=S)NCc1cccnc1	-3	i	i	-0.41	i	i
SMILES	hERG protect	KCNQ1 pot	KCNK9 inh	KCC2 mod	KCNQ1 block	KCNK3 inh
COc1ccc(NC(=O)CN(C)C(=O)c2cccc(S(=O)(=O)Nc3ccc(F)cc3)c2)cc1	x	x	x	x	x	i
COc1ccc(NC(=O)C(=O)NNC(=O)COc2ccc(OC)cc2)cc1	7.8*	i	i	x	i	i
C#CCOCCOCCOCCNc1nc(N2CCN(C(=O)[C@H](Cc3ccc(O)cc3)n3cc([C@@H](N)CC(C)C)nn3)CC2)nc(N2CCN(C(=O)[C@H](Cc3ccc(O)cc3)n3cc([C@@H](N)CC(C)C)nn3)CC2)n1	-3	i	i	-0.018	i	x
O=[N+]([O-])c1cc(Br)c(Nc2ccccc2)c([N+](=O)[O-])c1	-6	i	i	x	i	i
FC(F)(F)c1cccc(NC(=S)Nc2cccc(NC(=S)Nc3cccc(C(F)(F)F)c3)n2)c1	-14	i	i	0.92	8*	i
O=C(NC1CCc2ccccc21)c1cc(COc2c(F)cccc2F)on1 (centres undefined)	-12	i	i	-3	i	i
CCOc1cc(/C=C(\C#N)C(=O)Nc2cccc(C(=O)O)c2)ccc1OCc1ccccc1Cl	-17	i	i	x	6*	i
CCCOc1ccc(-c2c(C(=O)N/N=C(\C)c3ccco3)nnn2-c2nonc2N)cc1	-3	i	i	x	i	i
O=C(CCCC(=O)Nc1cccc(Br)c1)N/N=C/c1cc([N+](=O)[O-])ccc1O	-9	i	i	x	7*	i
CS(=O)(=O)Nc1ccc(C2=NN(S(=O)(=O)c3ccccc3)C(c3cccs3)C2)cc1 (centres undefined)	-7	i	-8.1*	-0.4	i	i
Cc1nn(-c2ccccc2)c(N)c1-c1ccccc1	-5	i	i	-0.34	i	i
C=CCNC(=O)c1c(CSc2ccc(Cl)cc2)noc1C(=O)NCCC	-5	i	i	x	i	i
CCCCc1n[nH]c(=S)n1Cc1ccc(C)cc1	-5	i	-17*	0.77	i	i
COc1ccc(CCNC(=O)c2cc(S(=O)(=O)N3CCCCC3)ccc2Cl)cc1	x	x	x	x	x	i
O=C(NNC(=S)Nc1ccccc1)c1cccc(Br)c1	-10	i	i	3.3*	i	i
CC(=O)OCC1OC(OC(C)=O)C(NC(=O)Cc2ccccc2)C(OC(C)=O)C1OC(C)=O (centres undefined)	-4	i	i	-0.55	i	i
O=C(COC(=O)c1ccc(Br)cc1)NCCN1C(=O)CSC1=O	7.3*	i	i	x	i	i
O=[N+]([O-])c1ccc(O)c(-c2nc(-c3ccccc3)c(-c3cccs3)[nH]2)c1	-19	i	i	0.042	i	i
Cc1cc(O)cc2c1C(=O)/C(=C/c1ccco1)O2	-11	i	i	x	11*	i
O=c1[nH]c(CN2CCN(c3ncccn3)CC2)nc2c(Br)cc(Br)cc12	-16	i	-7.5*	0.47	i	i
CC(=O)c1cccc(NC(=O)C(OC(=O)c2ccccc2NS(=O)(=O)c2cccs2)c2ccccc2)c1 (centres undefined)	-10	i	-7*	1	i	i
O=C(NCCCN1CCOCC1)c1cc(-c2ccc(Br)cc2)on1	-10	i	i	-0.64	i	i
COc1ccc(-c2cc3c(=O)n(CC(=O)Nc4ccc(Cl)cc4)nc(C)n3n2)cc1	-4	i	i	x	i	i
CCC(C)NC(=O)CSc1nc2ccccc2c(=O)n1CCCN1CCCCC1 (centres undefined)	0	i	i	x	i	i
O=c1c(/C=C(\O)c2ccc(F)cc2)nc2ccccc2n1-c1ccccc1	-2	i	i	-0.23	6*	i
